Test results reported in ChEMBL document CHEMBL2163220 (J Med Chem, 2012).
Calls of active or inactive are those of the source. The calls are words filed in the database; no cut-off is given here.

What was measured:
Format in all cases: functional, cell-based
[1] = target: T1, Glucocorticoid receptor (Homo sapiens) (UniProt P04150); experiment: Antagonist activity at glucocorticoid receptor expressed in human PC3 cells assessed as reduction in dexamethasone-induced receptor transactivation at 1 uM by luciferase reporter gene assay; conditions: PC-3
T1 sequence (whole entry): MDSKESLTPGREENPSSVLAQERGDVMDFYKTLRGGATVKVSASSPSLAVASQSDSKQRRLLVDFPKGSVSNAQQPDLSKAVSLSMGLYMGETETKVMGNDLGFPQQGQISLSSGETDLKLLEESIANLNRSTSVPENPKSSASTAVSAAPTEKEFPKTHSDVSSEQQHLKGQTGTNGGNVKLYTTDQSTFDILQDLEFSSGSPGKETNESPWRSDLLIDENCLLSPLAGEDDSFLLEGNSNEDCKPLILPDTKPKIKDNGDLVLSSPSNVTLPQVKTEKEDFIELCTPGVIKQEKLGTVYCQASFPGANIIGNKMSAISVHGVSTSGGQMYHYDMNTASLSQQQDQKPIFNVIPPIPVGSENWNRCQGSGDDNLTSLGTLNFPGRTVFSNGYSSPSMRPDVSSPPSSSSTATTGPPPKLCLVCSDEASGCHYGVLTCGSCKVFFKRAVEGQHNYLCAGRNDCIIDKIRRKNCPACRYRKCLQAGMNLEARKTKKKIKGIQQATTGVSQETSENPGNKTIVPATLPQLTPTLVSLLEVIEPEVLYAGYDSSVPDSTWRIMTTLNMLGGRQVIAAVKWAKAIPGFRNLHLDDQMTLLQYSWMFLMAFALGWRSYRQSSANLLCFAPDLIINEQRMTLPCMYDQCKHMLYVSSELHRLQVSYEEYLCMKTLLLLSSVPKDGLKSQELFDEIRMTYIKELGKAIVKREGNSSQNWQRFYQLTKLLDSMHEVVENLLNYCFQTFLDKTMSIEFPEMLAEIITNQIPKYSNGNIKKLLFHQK
Procedure, shortened: (§1)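 PC-3 cells express GR endogenously and were transfected only with the MMTV-luc reporter. Compound tested at 1 μM, alone or against transactivation induced by 10 nM dexamethasone. Read-out was luciferase reporter activity.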

[2] = target: T2, Androgen receptor (Homo sapiens) (UniProt P10275); experiment: Agonist activity at androgen receptor expressed in human PC3 cells assessed as stimulation of receptor transactivation at 0.1 to 1 uM by luciferase reporter gene assay; conditions: PC-3
T2 sequence (whole entry): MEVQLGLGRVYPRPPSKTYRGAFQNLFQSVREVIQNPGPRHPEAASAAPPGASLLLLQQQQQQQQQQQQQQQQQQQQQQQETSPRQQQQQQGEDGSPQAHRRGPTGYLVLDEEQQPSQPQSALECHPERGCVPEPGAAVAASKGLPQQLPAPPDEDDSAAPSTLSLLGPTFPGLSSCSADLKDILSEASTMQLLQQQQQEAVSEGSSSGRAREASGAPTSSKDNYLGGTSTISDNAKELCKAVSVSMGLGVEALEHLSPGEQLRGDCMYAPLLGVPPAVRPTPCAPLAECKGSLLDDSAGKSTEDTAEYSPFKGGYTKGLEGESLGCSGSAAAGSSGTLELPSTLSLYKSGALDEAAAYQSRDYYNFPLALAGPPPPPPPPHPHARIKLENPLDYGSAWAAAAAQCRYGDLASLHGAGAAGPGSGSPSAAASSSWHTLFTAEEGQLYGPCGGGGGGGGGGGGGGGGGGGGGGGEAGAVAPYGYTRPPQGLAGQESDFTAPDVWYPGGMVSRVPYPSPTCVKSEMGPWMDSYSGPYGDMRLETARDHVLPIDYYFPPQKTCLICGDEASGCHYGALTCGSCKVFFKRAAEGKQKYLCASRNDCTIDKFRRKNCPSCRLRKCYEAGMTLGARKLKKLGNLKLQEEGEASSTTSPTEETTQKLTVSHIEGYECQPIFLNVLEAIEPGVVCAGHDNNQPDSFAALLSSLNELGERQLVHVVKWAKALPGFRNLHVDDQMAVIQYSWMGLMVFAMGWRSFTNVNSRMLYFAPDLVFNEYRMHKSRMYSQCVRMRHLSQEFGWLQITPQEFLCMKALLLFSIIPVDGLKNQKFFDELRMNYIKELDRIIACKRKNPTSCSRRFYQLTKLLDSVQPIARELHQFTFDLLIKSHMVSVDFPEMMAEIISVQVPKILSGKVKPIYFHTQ
Procedure, shortened: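 Full-length wild-type or mutant AR plasmid transiently transfected into PC-3 cells with MMTV-luc and Renilla luciferase reporters. Cells treated with DMSO vehicle or compound at 0.1 and 1 μM, alone or with 0.1 nM DHT. Luciferase read as relative luciferase units. Run in triplicate.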

[3] = target: T1, Glucocorticoid receptor (Homo sapiens); experiment: Agonist activity at glucocorticoid receptor expressed in human PC3 cells assessed as stimulation of receptor transactivation at 1 uM by luciferase reporter gene assay; conditions: PC-3; procedure, shortened: as §1
LNCaP = experiment: Induction of apoptosis in human LNCAP cells assessed as caspase-3 activation incubated for 24 hrs by Western blotting
Procedure, shortened: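 LNCaP cells in complete medium were exposed to DMSO or compound at 1, 2.5 and 5 μM for 24 h. Western blot measured AR, maspin, caspase-3 activation and PARP cleavage, with β-actin as loading control.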

With `Cc1coc2c1C(=O)C(=O)c1c-2ccc2c1CCCC2(C)C` [TANSHINONE IIA] the Activity [1] was “inactive”, the Activity [2] was “inactive” and the Activity [3] was “inactive”. The Activity (LNCaP) was “Dose-dependent effect”.
